Data as given in ChEMBL document CHEMBL4765239, “Discovery of a Novel Highly Selective Histamine H4 Receptor Antagonist for the Treatment of Atopic Dermatitis” (J Med Chem, 2018).
pIC50: −log10 of the molar value. Active and inactive are the calls of the source. The rule behind the calls is not given here.

Tests used:
Histamine H3 receptor = Histamine H3 receptor (Homo sapiens, UniProt Q9Y5N1); experiment: Displacement of [3H]-N-alpha-methylhistamine from recombinant human histamine H3 receptor after 60 mins by radiometric scintillation counting analysis
Histamine H4 receptor [1] = molecular target: T1, Histamine H4 receptor (Mus musculus, UniProt Q91ZY2); experiment: Antagonist activity at recombinant mouse histamine H4 receptor expressed in CHO-K1 cells assessed as inhibition of R-alpha-methylhistamine induced stimulation of [35S]-GTPgammaS binding by scintillation proximity assay; format: functional, cell membranes, Cell membrane
T1 sequence (Q91ZY2 whole entry): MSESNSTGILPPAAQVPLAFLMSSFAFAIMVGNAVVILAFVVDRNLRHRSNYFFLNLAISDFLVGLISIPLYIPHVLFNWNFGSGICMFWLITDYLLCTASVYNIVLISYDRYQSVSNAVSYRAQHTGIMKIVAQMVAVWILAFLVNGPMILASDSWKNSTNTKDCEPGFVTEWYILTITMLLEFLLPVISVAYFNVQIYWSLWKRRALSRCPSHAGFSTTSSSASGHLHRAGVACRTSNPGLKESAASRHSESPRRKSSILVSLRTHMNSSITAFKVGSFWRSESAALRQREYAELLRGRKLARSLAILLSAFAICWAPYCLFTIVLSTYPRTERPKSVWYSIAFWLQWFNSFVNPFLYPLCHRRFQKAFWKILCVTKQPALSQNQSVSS
Procedure, shortened: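 GTPγ35S binding on recombinant mouse H4R, run by an outside contractor. R-α-methylhistamine served as reference agonist and thioperamide as reference antagonist.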

[2] = Tmax in ICR mouse at 2 mg/kg, po measured upto 24 hrs by LC-MS/MS analysis; format: ADME, organism-based; conditions: in vivo
Procedure, shortened: (§1)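 Female ICR mice, n=3 per group, given test compound orally. Blood sampled at 0.5, 1, 2, 4, 7 and 24 h post dose; plasma levels quantified by LC-MS/MS. Parameters from non-compartmental analysis.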

[3] = Protein binding in mouse plasma; format: ADME, cell-free; conditions: read-out: PPB (converted)
Histamine H4 receptor [4] = molecular target: T1, Histamine H4 receptor; experiment: Displacement of [3H]-histamine from recombinant mouse histamine H4 receptor expressed in CHO-K1 cell membranes measured after 30 mins by microbeta scintillation counting method; set-up: species or system Cell membrane
Procedure, shortened: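 Competitive binding on CHO-K1 membranes expressing human H3R ([3H]Nα-methylhistamine) or mouse H4R ([3H]histamine). Run in 50 mM Tris-HCl pH 7.4 for 30 min at 27 °C, then filtered onto 0.5% PEI-treated glass fiber and washed three times with ice-cold buffer. Bound radioactivity read by liquid scintillation counting.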

Mus musculus [5] = experiment: Antiinflammatory activity in oxazolone-induced Balb/c mouse model of atopic dermatitis assessed as reduction of epidermal thicken in skin lesions at 50 mg/kg, po BID administered 30 mins prior to oxazolone challenge for 3 weeks by hematoxylin and eosin staining based histopathological analysis; format: functional, organism-based
Procedure, shortened: (§2)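 Female BALB/c mice (n=8), abdomen shaved. Sensitized on day 0 with topical 1% oxazolone (50 µL) in acetone/corn oil 4:1. From day 7, right ear challenged with 0.2% oxazolone (25 µL) 3 times weekly; left ear got vehicle. Oral dosing twice daily, 30 min before challenge, for 3 weeks. Scratching counted for 1 h after challenge on day 25. Ear thickness measured; ear fixed in 4% paraformaldehyde, 3 µm paraffin sections stained with H&E for epidermal thickness. Mean ± S.E.M., t-test.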

Mus musculus [6] = experiment: Antiinflammatory activity in oxazolone-induced Balb/c mouse model of atopic dermatitis assessed as reduction of hyperplasia at 50 mg/kg, po BID administered 30 mins prior to oxazolone challenge for 3 weeks by hematoxylin and eosin staining based histopathological analysis; format: functional, organism-based
[7] = Cmax in ICR mouse at 2 mg/kg, po measured upto 24 hrs by LC-MS/MS analysis; format: ADME, organism-based; set-up: route oral, dose 2 mg/kg, time <=24; conditions: in vivo; procedure, shortened: as §1
[8] = Cmax in ICR mouse at 10 mg/kg, po measured upto 24 hrs by LC-MS/MS analysis; format: ADME, organism-based; set-up: route oral, dose 10 mg/kg, time <=24; conditions: in vivo; procedure, shortened: as §1
[9] = molecular target: Histamine H1 receptor (Homo sapiens) (UniProt P35367); experiment: Displacement of [3H]pyrilamine from recombinant human histamine H1 receptor after 60 mins by scintillation counting analysis
Mus musculus [10] = experiment: Anti-pruritus activity in ICR mouse with histamine-induced itching assessed as free plasma concentration causing 50% reduction of scratching bouts at 10 mg/kg, po administered 30 mins prior to histamine challenge and measured upto 20 mins; format: functional; conditions: time 50 min
Procedure, shortened: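 Female ICR mice, oral dose in 20% hydroxypropyl-β-cyclodextrin 30 min before intradermal histamine (300 nmol). Scratching bouts counted over 20 min from video. Free plasma concentration at Tmax was plotted against the scratching response.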

[11] = AUC (all) in ICR mouse at 10 mg/kg, po measured upto 24 hrs by LC-MS/MS analysis; format: ADME, organism-based; set-up: route oral, dose 10 mg/kg, time <=24; conditions: in vivo; procedure, shortened: as §1
[12] = AUC (all) in ICR mouse at 50 mg/kg, po measured upto 24 hrs by LC-MS/MS analysis; format: ADME, organism-based; set-up: route oral, dose 50 mg/kg, time <=24; conditions: in vivo; procedure, shortened: as §1
Mus musculus [13] = experiment: Anti-pruritus activity in oxazolone-induced Balb/c mouse model of atopic dermatitis assessed as reduction of scratching bouts at 50 mg/kg, po BID administered 30 mins prior to oxazolone challenge for 3 weeks and measured on day 25; format: functional, organism-based; procedure, shortened: as §2
[14] = Tmax in ICR mouse at 10 mg/kg, po measured upto 24 hrs by LC-MS/MS analysis; format: ADME, organism-based; conditions: in vivo; procedure, shortened: as §1
[15] = AUC (all) in ICR mouse at 2 mg/kg, po measured upto 24 hrs by LC-MS/MS analysis; format: ADME, organism-based; set-up: route oral, dose 2 mg/kg, time <=24; conditions: in vivo; procedure, shortened: as §1
[16] = Protein binding in human plasma; format: ADME, cell-free; conditions: read-out: PPB (converted)
Histamine H4 receptor [17] = molecular target: Histamine H4 receptor (Homo sapiens, UniProt Q9H3N8); experiment: Antagonist activity at recombinant human histamine H4 receptor expressed in CHO-K1 cells assessed as inhibition of R-alpha-methylhistamine induced stimulation of [35S]-GTPgammaS binding by scintillation proximity assay; format: functional, cell membranes, Cell membrane
Procedure, shortened: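 Functional [35S]GTPγS binding on recombinant human H4R. Antagonism was measured against the reference agonist R-α-methylhistamine, with JNJ10191584 as the reference antagonist. Run by a contract lab.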

Mus musculus [18] = experiment: Anti-pruritus activity in ICR mouse with histamine-induced itching assessed as reduction of scratching bouts at 50 mg/kg, po administered 30 mins prior to histamine challenge and measured upto 20 mins; format: functional; conditions: 50 min
Procedure, shortened: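 Female ICR mice (n=8-10 per group), back skin clipped 24 h before. Oral dose in 20% hydroxypropyl-β-cyclodextrin given 30 min before intradermal pruritogen in saline: histamine 300 nmol, substance P 100 nmol or C48/80 100 µg. Scratching bouts counted from video for 20 min after injection. Mean ± S.E.M., Student's t-test.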

[19] = Ratio of anti-pruritus activity in ICR mouse with histamine-induced itching assessed as free plasma concentration causing 50% reduction of scratching bouts at 10 mg/kg, po administered 30 mins prior to histamine challenge and measured upto 20 mins to Ic50 for displacement of [3H]-histamine from recombinant mouse histamine H4 receptor expressed in CHO-K1 cell membranes
Procedure, shortened: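 Itch model: female ICR mice (n=8-10), back clipped 24 h earlier, dosed orally in 20% hydroxypropyl-β-cyclodextrin 30 min before intradermal histamine (300 nmol, saline). Scratching bouts were videorecorded for 20 min. Free plasma concentration taken at Tmax. Binding used CHO-K1 mouse H4R membranes with [3H]histamine in 50 mM Tris-HCl pH 7.4, 30 min at 27 °C, then filtration and scintillation counting.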

[20] = Cmax in ICR mouse at 50 mg/kg, po measured upto 24 hrs by LC-MS/MS analysis; format: ADME, organism-based; set-up: route oral, dose 50 mg/kg, time <=24; conditions: in vivo; procedure, shortened: as §1

Histamine H4 receptor (Homo sapiens, UniProt Q9H3N8), sequence (Q9H3N8 whole entry): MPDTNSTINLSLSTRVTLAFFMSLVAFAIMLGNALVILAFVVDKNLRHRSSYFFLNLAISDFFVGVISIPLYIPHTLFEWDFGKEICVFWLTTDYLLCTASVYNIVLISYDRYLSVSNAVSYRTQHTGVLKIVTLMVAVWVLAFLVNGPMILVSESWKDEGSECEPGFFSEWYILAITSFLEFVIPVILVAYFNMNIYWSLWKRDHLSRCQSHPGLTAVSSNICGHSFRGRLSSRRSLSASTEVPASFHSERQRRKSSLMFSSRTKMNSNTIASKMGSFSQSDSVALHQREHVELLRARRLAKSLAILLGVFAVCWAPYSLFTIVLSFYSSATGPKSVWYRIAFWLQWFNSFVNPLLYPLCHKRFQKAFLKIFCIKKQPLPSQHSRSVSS
Histamine H3 receptor, sequence (Q9Y5N1 whole entry): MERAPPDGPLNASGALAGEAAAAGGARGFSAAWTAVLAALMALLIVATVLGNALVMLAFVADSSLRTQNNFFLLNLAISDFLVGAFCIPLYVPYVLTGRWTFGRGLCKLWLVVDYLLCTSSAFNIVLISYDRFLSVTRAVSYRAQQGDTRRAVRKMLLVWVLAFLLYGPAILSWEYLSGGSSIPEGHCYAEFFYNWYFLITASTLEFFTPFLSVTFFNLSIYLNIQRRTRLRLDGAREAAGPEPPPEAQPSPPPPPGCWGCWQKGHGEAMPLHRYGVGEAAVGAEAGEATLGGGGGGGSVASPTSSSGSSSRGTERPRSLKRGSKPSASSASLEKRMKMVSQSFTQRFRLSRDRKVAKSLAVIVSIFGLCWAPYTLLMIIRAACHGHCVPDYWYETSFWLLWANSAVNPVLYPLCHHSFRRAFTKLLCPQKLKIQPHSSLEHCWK
Histamine H1 receptor (Homo sapiens), sequence (P35367 whole entry): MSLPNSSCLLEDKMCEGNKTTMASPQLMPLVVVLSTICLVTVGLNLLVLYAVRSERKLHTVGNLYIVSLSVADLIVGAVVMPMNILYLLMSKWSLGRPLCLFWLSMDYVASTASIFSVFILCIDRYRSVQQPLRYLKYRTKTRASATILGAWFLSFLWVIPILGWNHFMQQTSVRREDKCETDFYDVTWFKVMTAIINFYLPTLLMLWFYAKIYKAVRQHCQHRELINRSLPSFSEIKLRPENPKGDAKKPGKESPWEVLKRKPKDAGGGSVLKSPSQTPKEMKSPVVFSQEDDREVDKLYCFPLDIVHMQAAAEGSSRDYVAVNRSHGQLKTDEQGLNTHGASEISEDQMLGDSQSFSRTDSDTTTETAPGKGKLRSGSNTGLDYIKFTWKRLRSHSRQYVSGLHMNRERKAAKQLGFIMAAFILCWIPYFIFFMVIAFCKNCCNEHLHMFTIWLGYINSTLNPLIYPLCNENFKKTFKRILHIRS

In the case of `CNC1CN(c2nc3ncc(Br)cc3n3nnnc23)C1`, the Activity (Histamine H3 receptor) was “inactive”, the pIC50 (Histamine H4 receptor [1]) was 6.16 and the Tmax [2] was 30 min. For the same molecule, the fraction unbound [3] was 0.348, the pIC50 (Histamine H4 receptor [4]) was 6.54 and the Activity (Mus musculus [5]) was “Active”. For the same molecule, the Activity (Mus musculus [6]) was “Active”, the Cmax [7] was 180 ng/mL and the Cmax [8] was 1820 ng/mL. For the same molecule, the Activity [9] was “inactive”, the “Cp(f)” value (Mus musculus [10]) was 1.89 µM and the AUC at 24 h [11] was 5400 ng·h/mL. The AUC at 24 h [12] was 62600 ng·h/mL, the Activity (Mus musculus [13]) was “Active” and the Tmax [14] was 30 min. For the same molecule, the AUC at 24 h [15] was 251 ng·h/mL, the fraction unbound [16] was 0.265 and the pIC50 (Histamine H4 receptor [17]) was 7.55. The inhibition in vivo at 50 mg/kg (Mus musculus [18]) was 100%, the Ratio [19] was 3 and the Cmax [20] was 7690 ng/mL.
